Laboratory results from the RNAGym collection of RNA variant scans (doi:10.1002/anie.201605470).

B1: Osa-1-4 twister ribozyme (parent)
chain: CCGCCUAACACUGCCAAUGCCGGUCCCAAGCCCGGAUAAAAGUGGAGGGGGCGG

Variants of: B1
Assay: self-cleavage, relative activity (ratio to wild type); higher = more cleavage; co-transcriptional
Procedure, shortened: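 For each read, cleavage status was taken from whether upstream sequence was present. The reads came from an Oryza sativa twister ribozyme of 54 nucleotides, whose DNA template was synthesised with 97 % wild-type base and 1 % of each other base at the 48 positions downstream of the cleavage site. The template was transcribed in vitro at 37 °C for 2 h with co-transcriptional self-cleavage, and the RNA was reverse-transcribed using a template-switching oligonucleotide, PCR-amplified and deep-sequenced. Relative activity is the fraction cleaved normalised to wild type.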

| Variant | self-cleavage |
| --- | --- |
| A46U A7U | 0.04 |
| A46U G45C | 0.04 |
| A46U G45U | 0.03 |
| A46U G45A | 0.08 |
| A46U C11A | 0.06 |
| A46U C11G | 0.05 |
| A46U C11U | 0.08 |
| A46U G48C | 0.04 |
| A46U G48U | 0.03 |
| A46U G48A | 0.03 |
| G48A G50C | 0.09 |
| G48A G50U | 0.09 |
| G48A G50A | 0.16 |
| A46U G34C | 0.07 |
| A46U G34A | 0.06 |
| A46U G34U | 0.06 |
| G47A G51U | 0.09 |
| G47A G51A | 0.12 |
| G47A G51C | 0.05 |
| G47U G50C | 0.07 |
| G47U G50A | 0.19 |

| Variant | self-cleavage |
| --- | --- |
| G47U G50U | 0.1 |
| G48C | 0.12 |
| G48A | 0.14 |
| A46U C33U | 0.06 |
| A46U C33G | 0.03 |
| A46U C33A | 0.05 |
| G47U G49A | 0.05 |
| G47U G49C | 0.04 |
| G47U G49U | 0.05 |
| A46U G22A | 0.09 |
| A46U G22C | 0.03 |
| A46U G22U | 0.06 |
| G47A U37A | 0.28 |
| G47A U37C | 0.44 |
| G47A U37G | 0.62 |
| G47C G49A | 0.05 |
| G47C G49U | 0.03 |
| G47C G49C | 0.06 |
| G48C U12G | 0.07 |
| G48C U12C | 0.05 |
| G48C U12A | 0.07 |

| Variant | self-cleavage |
| --- | --- |
| A46G G30C | 0.01 |
| A46G G30U | 0.03 |
| A46G G30A | 0.02 |
| G48A U24G | 0.01 |
| G48A U24A | 0.05 |
| G48A U24C | 0.04 |
| G47U U18A | 0.28 |
| G47U U18C | 0.24 |
| G47U U18G | 0.57 |
| A46G G22A | 0.08 |
| A46G G22C | 0.02 |
| A46G G22U | 0.06 |
| G47U G51A | 0.09 |
| G47U G51U | 0.08 |
| G47U G51C | 0.05 |
| G47U U43A | 0.1 |
| G47U U43G | 0.07 |
| G47U U43C | 0.08 |
| A46U G30C | 0.01 |
| A46U G30U | 0.02 |
| A46U G30A | 0.02 |

| Variant | self-cleavage |
| --- | --- |
| A46U G23A | 0.06 |
| A46U G23C | 0.02 |
| A46U G23U | 0.03 |
| G47C G53U | 0.08 |
| G47C G53A | 0.1 |
| G47C G53C | 0.06 |
| G47C U24G | 0.01 |
| G47C U24A | 0.03 |
| G47C U24C | 0.04 |
| A46G G50C | 0.06 |
| A46G G50A | 0.08 |
| A46G G50U | 0.06 |
| A46G U43G | 0.12 |
| A46G U43A | 0.06 |
| A46G U43C | 0.04 |
| A46U G42C | 0.06 |
| A46U G42A | 0.08 |
| A46U G42U | 0.03 |
| A46G G34C | 0.05 |
| A46G G34A | 0.06 |
| A46G G34U | 0.05 |
